{
  "source": "ChEMBL document CHEMBL1121817",
  "about": "“Synthesis and pharmacological properties of 1,2,3,4,5,6-hexahydro-1,6-methano-2-benzazocines” (J Med Chem, 1981)",
  "key": {"[1]": {"assay": "Analgesic potency was determined by the Eddy hotplate method on mice expressed as lethal dose", "assay_type": "ADME, organism-based", "conditions": "mouse, in vivo", "procedure,_shortened": "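Toxicity was tested in mice in the same series, using aqueous solutions of the hydrochloride, hydrobromide or oxalate salt, and LD50 is reported in mg/kg. When material was scarce, deaths out of ten mice given a single 50 mg/kg dose were recorded instead.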"}, "Mus musculus [2]": {"organism": "Mus musculus", "assay": "Analgesic potency was determined by the Eddy hotplate method on mice", "assay_type": "functional"}, "Mus musculus [3]": {"organism": "Mus musculus", "assay": "Analgesic potency was determined by the Eddy hotplate method on mice expressed as effective dose", "assay_type": "functional", "procedure,_shortened": "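Mouse Eddy hot-plate test. Compounds were given as aqueous solutions of the hydrochloride, hydrobromide or oxalate salt. ED50 is reported in mg/kg and μmol/kg, with a range in parentheses for some entries.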"}, "Mus musculus [4]": {"organism": "Mus musculus", "assay": "Analgesic potency was determined by the Eddy hotplate method on mice expressed as effective dose; IA=Inactive", "assay_type": "functional, organism-based", "procedure,_shortened": "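Mice, Eddy hot-plate analgesia. Test compounds given as aqueous solutions of their hydrochloride, hydrobromide or oxalate salts. ED50 reported in mg/kg and μmol/kg, some with a range in parentheses. Where full activity could not be reached without toxicity, an approximate value is cited. Lethality was scored as LD50 in mg/kg or as deaths per ten mice at 50 mg/kg.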"}},
  "note": "Where “and” joins values, the source holds several entries; their conditions need not be identical. Equal values may be shown once. Calls of active or inactive are those of the source. No cut-off for these calls is given here.",
  "data": [
    {"compound": "CCCN1CCCC2CC1c1ccccc12.Cl", "note": "(stereo unspecified)", "values": [
      {"measurement": "LD50", "setting": "[1]", "result": 75, "unit": "mg/kg"},
      {"measurement": "ED50", "setting": "Mus musculus [2]", "result": "28 mg/kg and 112 µmol/kg"}
    ]},
    {"compound": "COc1ccc2c(c1)C1CCCNC2C1.O=C(O)C(=O)O", "note": "(stereo unspecified)", "values": [
      {"measurement": "ED50", "setting": "Mus musculus [3]", "result": "64 mg/kg and 218 µmol/kg"}
    ]},
    {"compound": "C=CCN1CCCC2CC1c1ccccc12.Cl", "note": "(stereo unspecified)", "values": [
      {"measurement": "LD50", "setting": "[1]", "result": 110, "unit": "mg/kg"},
      {"measurement": "ED50", "setting": "Mus musculus [2]", "result": "28 mg/kg and 112 µmol/kg"}
    ]},
    {"compound": "O=C(O)C(=O)O.c1ccc2c(c1)C1CCCNC2C1", "note": "(stereo unspecified)", "values": [
      {"measurement": "LD50", "setting": "[1]", "result": 225, "unit": "mg/kg"}
    ]},
    {"compound": "COc1ccc2c3c1O[C@H]1[C@@H](O)C=C[C@H]4[C@@H](C2)N(C)CC[C@@]341.COc1ccc2c3c1O[C@H]1[C@@H](O)C=C[C@H]4[C@@H](C2)N(C)CC[C@@]341.O.O=P(O)(O)O.O=P(O)(O)O", "note": "[CODEINE PHOSPHATE]", "values": [
      {"measurement": "ED50", "setting": "Mus musculus [2]", "result": "6.8 mg/kg and 17 µmol/kg"}
    ]},
    {"compound": "CCCN1CCCC2CC1c1ccccc12.O=C(O)C(=O)O", "note": "(stereo unspecified)", "values": [
      {"measurement": "LD50", "setting": "[1]", "result": 110, "unit": "mg/kg"}
    ]},
    {"compound": "Cl.c1ccc(CCN2CCCC3CC2c2ccccc23)cc1", "note": "(stereo unspecified)", "values": [
      {"measurement": "LD50", "setting": "[1]", "result": 225, "unit": "mg/kg"},
      {"measurement": "ED50", "setting": "Mus musculus [2]", "result": "86 mg/kg and 246 µmol/kg"}
    ]},
    {"compound": "COc1ccc2c(c1)C1CCCN(CC=C(C)C)C2C1.O=C(O)C(=O)O", "note": "(stereo unspecified)", "values": [
      {"measurement": "LD50", "setting": "[1]", "result": 300, "unit": "mg/kg"},
      {"measurement": "ED50", "setting": "Mus musculus [4]", "result": "inactive"}
    ]},
    {"compound": "CC(C)=CCN1CCCC2CC1c1ccccc12.O=C(O)C(=O)O", "note": "(stereo unspecified)", "values": [
      {"measurement": "LD50", "setting": "[1]", "result": 130, "unit": "mg/kg"}
    ]},
    {"compound": "Br.Oc1ccc2c(c1)C1CCCN(CCc3ccccc3)C2C1", "note": "(stereo unspecified)", "values": [
      {"measurement": "ED50", "setting": "Mus musculus [3]", "result": "14 mg/kg and 37 µmol/kg"}
    ]},
    {"compound": "O=C(O)C(=O)O.c1ccc(CCN2CCCC3CC2c2ccccc23)cc1", "note": "(stereo unspecified)", "values": [
      {"measurement": "LD50", "setting": "[1]", "result": 225, "unit": "mg/kg"}
    ]},
    {"compound": "Br.CCCN1CCCC2CC1c1ccc(O)cc12", "note": "(stereo unspecified)", "values": [
      {"measurement": "ED50", "setting": "Mus musculus [3]", "result": "32 mg/kg and 103 µmol/kg"}
    ]},
    {"compound": "COc1ccc2c(c1)C1CCCN(CCc3ccccc3)C2C1", "note": "(stereo unspecified)", "values": [
      {"measurement": "ED50", "setting": "Mus musculus [4]", "result": "inactive"}
    ]},
    {"compound": "CC(C)=CCN1CCCC2CC1c1ccccc12.Cl", "note": "(stereo unspecified)", "values": [
      {"measurement": "LD50", "setting": "[1]", "result": 65, "unit": "mg/kg"},
      {"measurement": "ED50", "setting": "Mus musculus [2]", "result": "48 mg/kg and 173 µmol/kg"}
    ]},
    {"compound": "Br.CN1CCCC2CC1c1ccccc12", "note": "(stereo unspecified)", "values": [
      {"measurement": "ED50", "setting": "Mus musculus [2]", "result": "45 mg/kg and 168 µmol/kg"}
    ]},
    {"compound": "Cl.c1ccc2c(c1)C1CCCNC2C1", "note": "(stereo unspecified)", "values": [
      {"measurement": "LD50", "setting": "[1]", "result": 225, "unit": "mg/kg"},
      {"measurement": "ED50", "setting": "Mus musculus [2]", "result": "12 mg/kg and 57 µmol/kg"}
    ]},
    {"compound": "COc1ccc2c(c1)C1CCCN(C)C2C1.O=C(O)C(=O)O", "note": "(stereo unspecified)", "values": [
      {"measurement": "LD50", "setting": "[1]", "result": 157, "unit": "mg/kg"},
      {"measurement": "ED50", "setting": "Mus musculus [3]", "result": "16 mg/kg and 52 µmol/kg"}
    ]},
    {"compound": "C=CCN1CCCC2CC1c1ccccc12.O=C(O)C(=O)O", "note": "(stereo unspecified)", "values": [
      {"measurement": "LD50", "setting": "[1]", "result": 150, "unit": "mg/kg"}
    ]},
    {"compound": "CN1CCCC2CC1c1ccc(O)cc12", "note": "(stereo unspecified)", "values": [
      {"measurement": "ED50", "setting": "Mus musculus [4]", "result": "inactive"}
    ]}
  ]
}
